# Compound activity (PubChem BioAssay)
# Only some compounds are listed: those with a hit (about 2.3% of all), similar ones and a draw of the others.
# V1aR counter – counter-screen for oxytocin receptor agonists: human V1a receptor agonists. P37288. CHO-V1R cells, Fluo-8 calcium fluorescence, agonist mode; 0% DMSO, 100% 3 nM vasopressin. activation, % at 3 µM. 320,000 compounds, 0.25% hits;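 active means activation above the mean activation of all tested compounds plus 3 SD, per screening run, cut at about 20% in these data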;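 further: signal is peak over basal fluorescence ratio across a 100 second FLIPR read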
# Target sequence (P37288 whole entry, looked up): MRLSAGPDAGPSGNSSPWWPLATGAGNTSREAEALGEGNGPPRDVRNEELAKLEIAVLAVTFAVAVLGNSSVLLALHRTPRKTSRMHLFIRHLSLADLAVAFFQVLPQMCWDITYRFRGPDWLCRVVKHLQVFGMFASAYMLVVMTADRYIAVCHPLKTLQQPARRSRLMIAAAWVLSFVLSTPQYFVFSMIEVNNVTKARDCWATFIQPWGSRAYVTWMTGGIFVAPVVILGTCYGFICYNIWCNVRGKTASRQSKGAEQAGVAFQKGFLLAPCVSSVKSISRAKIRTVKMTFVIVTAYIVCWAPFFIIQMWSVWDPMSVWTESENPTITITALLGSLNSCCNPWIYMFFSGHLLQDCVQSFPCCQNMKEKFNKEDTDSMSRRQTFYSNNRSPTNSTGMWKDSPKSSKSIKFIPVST
# TAAR1 agonist – agonists of human TAAR1 | Q96RJ0 | CHO RD-HGA16 TAAR1, Fluo-8 calcium fluorescence; vehicle wells 0%, saturating PEA agonist 100% | activation, % at 3 µM | 360,000 compounds, 0.99% hits | AID 624467;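 active means activation above the mean activation of all test compounds in the run plus 3 SD, cut at about 38% in these data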
#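 Test system: RD-HGA16 (CHO) cells co-expressing Gα16 and hTAAR1 | Doses: Single dose, 3 µM | Schedule: 17-24 h seeding, 75 min 37 °C dye, 30 min RT | Evaluation: % activation from peak over basal fluorescence ratio, DMSO-to-PEA scaled | Technique: Kinetic Fluo-8 calcium fluorescence | Benchmarks: Low control DMSO, high control PEA (EC100)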
# OXTR ag – activates the human oxytocin receptor | activation, % at 3 µM | CHO-OTR cells, Fluo-8 calcium fluorescence; normalized: DMSO 0%, oxytocin 100% | 320,000 compounds, 0.32% hits | P30559;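 active means activation above the mean of all tested compounds plus 3 SD, cutoff set per screening run, cut at about 20% in these data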;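 further: peak over basal fluorescence ratio from a 100 s FLIPR kinetic read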
# OXTR potentiate – potentiators of human oxytocin receptor; P30559; CHO-OTR cells, Fluo-8 calcium fluorescence, potentiator mode; 0% = oxytocin EC15, 100% = EC100; activation, % at 3 µM; 320,000 compounds, 0.061% hits; AID 2445;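 active means activation above that plate's cutoff, the mean activation of tested compounds plus 3 SD, cut at about 6.6% in these data, passing the limit was not always enough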;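 further: 100% uses oxytocin at 75 nM as the full agonist control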
#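 Assay system: CHO-OTR cells, human receptor / Also added: oxytocin at about EC15, sub-maximal agonist stimulus / Dosing: single dose, 3.0 µM nominal final compound concentration / Incubation: 6 min pre-incubation, 100 s read / Technique: Fluo-8 calcium dye fluorescence / Read-out: % activation vs EC15 and EC100 oxytocin / Benchmarks: EC15 oxytocin low, 75 nM oxytocin high / Replicates: singlicate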
# TAAR1 antag – antagonists of human TAAR1. CHO RD-HGA16 TAAR1, Fluo-8 calcium fluorescence, antagonist. 360,000 compounds, 1.5% hits. AID 624466. inhibition, % at 3 µM;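 active means inhibition above a per-plate cutoff, the mean inhibition of test compounds on that plate plus 3 SD, cut at about 49% in these data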;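 further: 0% = DMSO plus EC80 beta-PEA response and 100% = DMSO alone without agonist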
#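 Assay system: CHO-derived RD-HGA16 cells stably expressing human TAAR1 plus Gα16. Timing: 140 s kinetic read after compound, 140 s after agonist. Technique: kinetic Fluo-8 calcium fluorescence measurement. Measure: % inhibition of agonist calcium response.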
# nonsel antag count – counter-screen for TAAR1 antagonists: nonselective antagonists. shares compounds with TAAR1 antag. counterscreen cell line, calcium fluorescence, antagonist mode. inhibition, % at 3 µM. 2,400 compounds, 77% hits. AID 651780; in the data active means inhibition above about 22%;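 further: CHO-Ga16 host cells stimulated with ATP at an EC80 level; 0% = agonist EC80 plus vehicle and 100% = vehicle without agonist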
# TAAR1 ant conf – confirmation of human TAAR1 antagonists | shares compounds with TAAR1 antag | TAAR1-expressing cells, fluorescence antagonist read-out | inhibition, % at 3 µM | 2,400 compounds, 40% hits | AID 651785; in the data active means inhibition above about 49%;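 further: CHO-Ga16 host cells challenged with agonist PEA near its EC80; 0% = agonist at EC80 plus vehicle and 100% = vehicle with no agonist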
# Ga16 nonsel ag – nonselective Ga16 agonist in TAAR1 antagonist counter-screen; shares compounds with TAAR1 antag; 2,400 compounds, 18% hits; activation, % at 3 µM; AID 651953; Ga16-expressing cells, calcium fluorescence, agonist counterscreen; in the data active means activation above about 12%;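 further: 0% = vehicle wells and 100% = saturating stimulus response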
# TAAR1 ag counter – activates human TAAR1 in antagonist counter-screen | activation, % at 3 µM | shares compounds with TAAR1 antag | AID 651955 | 2,400 compounds, 2% hits | hTAAR1 cell line, fluorescence activation, agonist mode; in the data active means activation above about 37%;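 further: CHO cells stably expressing TAAR1 with calcium dye readout; 0% = DMSO vehicle and 100% = full agonist response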
# The depositor's hits bear a star; · = no result given.
SMILES,V1aR counter,TAAR1 agonist,OXTR ag,OXTR potentiate,TAAR1 antag,nonsel antag count,TAAR1 ant conf,Ga16 nonsel ag,TAAR1 ag counter
COc1ccccc1NS(=O)(=O)c1cc([N+](=O)[O-])ccc1N/N=C/c1c(C)[nH]c2ccccc12,15,33,17,-9,58*,47*,46,16*,9
Cc1ccccc1Cn1cc(NC(=O)c2cc(-c3cccs3)on2)cn1,1,27,1,-10,62*,33*,62*,22*,14
Nc1ncnc2nc(N3CCN(C(=O)c4ccccc4)CC3)[nH]c12,0,-6,1,-9,102*,6,4,4,4
CC(C)C[C@@H]1COc2cccc(N3CCCCC3)c2S(=O)(=O)N1,·,-1,·,·,-2,·,·,·,·
COCCN(CCOC)C(=O)COC(=O)c1ccc(Cl)c(S(=O)(=O)N(C)c2ccccc2)c1,1,3,0,0,12,·,·,·,·
Cc1ccc(S(=O)(=O)N2CCN(C(=O)c3cc(S(=O)(=O)N4CCOCC4)c(Cl)cc3Cl)CC2)cc1,·,1,·,·,-14,·,·,·,·
COc1ccc(NC(=O)Nc2cccc3ccccc23)c(OC)c1,1,24,1,-9,59*,18,42,3,4
CCOc1ccc(/C=C/C(O)=C2/C(=O)N(C)C3(C)CC2c2ccccc2O3)cc1OC (configuration not stated),-1,2,-1,1,15,·,·,·,·
CCCCCCN1C[C@H](n2cc(COC(=O)c3ccccc3)nn2)[C@@H](O)C[C@@H]1c1ccc(C)cc1,·,0,·,·,-12,·,·,·,·
COc1ccc(NC(=O)c2cc(-c3ccc(C)o3)nc3ccccc23)c(OC)c1,-1,7,-3,-3,75*,33*,46,9,6
C[C@@H]1COc2cccc(NCCCN3CCOCC3)c2S(=O)(=O)N1,·,6,·,·,-12,·,·,·,·
CC(C)C[C@@H]1COc2cc(F)ccc2S(=O)(=O)N1,·,1,·,·,-34,·,·,·,·
O=C(C[C@H]1CC[C@@H]2[C@H](COC[C@H](O)CN2Cc2cccc(C(F)(F)F)c2)O1)NCCc1ccccc1,·,6,·,·,-6,·,·,·,·
Cc1ccc(S(=O)(=O)Nn2c(O)c(C=C3N=c4ccccc4=N3)sc2=S)cc1,1,11,1,-3,33,·,·,·,·
C=CCn1c(SCC(=O)N(C)C2CCS(=O)(=O)C2)nnc1-c1ccccc1 (configuration not stated),0,1,-1,-7,-26,·,·,·,·
COc1ccc(-c2nn(-c3ccccc3)cc2CNC[C@H]2O[C@@H](n3cnc4c(=O)[nH]c(N)nc43)[C@H](O)[C@@H]2O)cc1,·,4,·,·,-5,·,·,·,·
COC(=O)c1cccc(NC(=O)c2ccc(S(=O)(=O)N(C)c3ccccc3OC)cc2)c1,·,13,·,·,70*,32*,41,7,5
COCCn1ccc2c(OCC(=O)Nc3ccccc3OC)cccc2c1=O,0,8,-2,-11,58*,27*,41,8,5
COC(=O)C1=C(C)N(Cc2ccc(C(F)(F)F)cc2)C(=NCC2CC2)NC1c1ccccc1 (configuration not stated),·,28,·,·,45,·,·,·,·
